S100A4 inh HTS: inhibitors of S100A4-myosin IIA peptide binding, primary screen, biochemical, fluorescence polarization, TAMRA-MyoIIA peptide; inhibition, % at 10.7 µM; actives 0.14% (n = 360,000);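 active means mean inhibition of at least 70% across replicates, with every replicate also reaching that level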
Target sequence (P26447 whole entry, looked up): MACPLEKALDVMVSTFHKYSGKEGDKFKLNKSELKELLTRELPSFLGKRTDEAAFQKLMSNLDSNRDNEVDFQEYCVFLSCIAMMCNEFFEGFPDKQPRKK
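Test system: S100A4 monomer protein. Medium: HEPES buffer with Ca2+, pH 7.2. Reagent: fluorescent myosin IIA peptide, 5 nM. Compound dosing: single-point compound testing. Timing: 5 min between mix addition and reading. Benchmarks: DMSO neutral and TFP positive wells.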
F508del corr: F508del CFTR correction, initial screen, CFBE line, single point | CFBE cells, YFP halide quenching; stimulated with forskolin plus potentiator P3; % fluorescence drop versus neutral controls | activity (quench increase), % at 7.58 µM | actives 0.36% (n = 350,000) | AID 720511, 2013;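 active means mean added fluorescence quench of at least 8% versus neutral control, with both replicates also reaching 8%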;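 further: cells transiently co-express mutant CFTR-F508del with the halide-sensitive YFP; corrector assay measuring rescue of mutant channel to the surface after 24 h compound exposure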
Env fusion inh: inhibitors of HIV-1 Env-driven cell-cell fusion, primary screen, HeLa-JRFL effector, CEM21 target cells, luciferase; inhibition, % at 12.3 µM; actives 1.1% (n = 360,000); AID 651610, 2012;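 active means mean replicate inhibition score of at least 50 and every replicate individually at or above 50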
E-sel inducer: E-selectin induction in HUVECs, primary screen, imaging, HUVEC, immunofluorescence imaging, single point; P16581; normalized: neutral wells 0, TNF-alpha wells 100; activation, % at 7.58 µM; actives 0.37% (n = 260,000); AID 686992, 2013;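 active means mean E-selectin-positive cell signal at least 10% of the positive control, reached in at least 60% of replicates, without over 20% cell loss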
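System: HUVEC, human umbilical vein endothelial cells; quantity: 3,000 cells/well; buffer or medium: EGM-2 medium, gelatin-coated wells; dosing: single-point compound dose; detection: immunofluorescence imaging; evaluation: % PE-positive cells; benchmarks: TNF-alpha, DMSO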
FGF22 binding: binders of human FGF22 protein, primary screen, FGF22 synaptogenesis inhibitor project, biophysical, thermal shift, single point; activity (Tm shift, normalised), % at 9.99 µM; Fibroblast growth factor 22 (Homo sapiens), Q9HCT0; actives 1.5% (n = 340,000); recombinant FGF22 thermal shift, SYPRO orange fluorescence; percent of sucrose octasulfate shift, DMSO zero; AID 651658, 2012;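 active means mean Tm shift, scaled 0 neutral to 100 positive control, at about 1.3% or above, every replicate too, limit read from the data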
Target sequence (Q9HCT0 whole entry, looked up): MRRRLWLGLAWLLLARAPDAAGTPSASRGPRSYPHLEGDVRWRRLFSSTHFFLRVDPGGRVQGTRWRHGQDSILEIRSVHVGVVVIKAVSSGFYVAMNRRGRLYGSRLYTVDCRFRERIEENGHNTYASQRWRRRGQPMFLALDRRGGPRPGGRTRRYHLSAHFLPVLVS
Each line names hits and unclear results; the compound was inactive in the other large screens; [ ] = remark or other dose. An excerpt weighted towards active compounds, which were near 2.7% of everything screened.

Clc1ccc(CN2CCN(c3ncnc4scc(-c5cccs5)c34)CC2)cc1	Env fusion inh 65.5 (no result: S100A4 inh HTS, F508del corr, E-sel inducer, FGF22 binding)
N/C(Cc1cccc2ccccc12)=N\OC(=O)c1ccc2c(c1)OCO2	FGF22 binding 43.5 (no result: E-sel inducer)
C[N+]1(C)CCC(=C2c3ccccc3CC(=O)c3sccc32)CC1	Env fusion inh 63.8 (no result: S100A4 inh HTS, F508del corr, E-sel inducer, FGF22 binding)
Cc1cc(C(=O)Nc2cccc3c2O[C@H](CN(C)C(=O)Nc2cccc4ccccc24)[C@H](C)CN([C@H](C)CO)C3=O)n(C)n1	none
COc1ccc(CCNC(=O)C2CCN(Cc3nc(-c4ccc(Cl)cc4)oc3C)CC2)cc1OC	none
O=C(NCc1ccncn1)[C@H]1[C@H](CO)[C@H]2Cn3c(ccc(-c4cccc(F)c4)c3=O)[C@H]2N1CC1CC1	none (no result: Env fusion inh)
O=C(CSc1nccc(-c2cccs2)n1)Nc1cccc(Cl)c1	none
Cc1cc(Cl)ccc1OCCCC(=O)Nc1cc(S(=O)(=O)N2CCOCC2)ccc1N1CCOCC1	Env fusion inh 113.7
CCOC(=O)N1CCN(C(=O)CSc2nnc(Cc3ccccc3)o2)CC1	FGF22 binding 43.4
COc1cccc(S(=O)(=O)N[C@H]2CC[C@@H](CCNC(=O)Nc3cc(F)ccc3F)O[C@H]2CO)c1	none
O=C(Nc1ccc2c(c1)OCO2)N[C@@H]1CC[C@@H](CCNC(=O)C2CCCC2)O[C@H]1CO	S100A4 inh HTS 89.8
COc1ccc(C(O)c2nc3ccccc3n2C)cc1OC (configuration not stated)	Env fusion inh 73.6 (no result: S100A4 inh HTS, F508del corr, E-sel inducer, FGF22 binding)
O=C(Cc1ccccc1)NCC(=O)OCC(=O)c1ccccc1Cl	FGF22 binding 112
O=C1c2cccc(NCCCNCCO)c2C(=O)c2cccc(NCCCNCCO)c21	F508del corr 12.8
CN(C)C(=O)C[C@@H]1CC[C@@H]2[C@H](COC[C@H](O)CN2Cc2nccs2)O1	none
C[C@@H]1CN([C@@H](C)CO)C(=O)c2cccc(NC(=O)CCCCCC(=O)Nc3ccccc3N)c2O[C@@H]1CN(C)Cc1ccc(Cl)c(Cl)c1	none (no result: Env fusion inh)
FC(F)(F)c1ccc2c(c1)N1CCCC1CN2 (configuration not stated)	E-sel inducer 58
Cc1cccc(-c2ccc([C@H]3[C@@H](CO)N4CCCCN(Cc5cccnc5)C[C@H]34)cc2)c1	none (no result: Env fusion inh)
CCC(=O)N1[C@H](CO)[C@H](c2ccc(-c3cccc(OC)c3)cc2)[C@@H]1CNC(C)=O	none (no result: Env fusion inh, FGF22 binding)
CC1(C(=O)NCCCNc2ncc(C(F)(F)F)cc2Cl)C=CCN1C(=O)c1ccccc1 (configuration not stated)	none
Cc1nc(N2CCN(C(=O)COc3ccccc3)CC2)c2c(C)c(C)sc2n1	Env fusion inh 61 (no result: S100A4 inh HTS, F508del corr, E-sel inducer, FGF22 binding)
C=CCn1c(O)c(N=NC(=S)Nc2ccc(OC)cc2)c2ccccc21	Env fusion inh 37 (no result: S100A4 inh HTS, F508del corr, E-sel inducer, FGF22 binding)
COC(=O)C[C@H]1C[C@@H]2c3cc(NC(=O)CC4CC4)ccc3O[C@@H]2[C@@H](CO)O1	none
C[C@@H]1CCCCO[C@@H](CN(C)C(=O)NC2CCCCC2)[C@@H](C)CN([C@H](C)CO)C(=O)c2cc(NS(=O)(=O)c3ccc(F)cc3)ccc2O1	none (no result: E-sel inducer)
N#C[C@@H]1[C@H](c2ccc(-c3ccccc3F)cc2)[C@@H](CO)N1C(=O)Cc1ccccc1	Env fusion inh 58[16.7 µM]
C[C@H](CO)N1C[C@H](C)[C@H](CN(C)Cc2ccc(Cl)c(Cl)c2)Oc2c(NS(=O)(=O)c3ccc(Cl)cc3)cccc2C1=O	Env fusion inh 91[16.7 µM] (no result: E-sel inducer)
C[C@@H]1CCCCO[C@H](CN(C)C(=O)Nc2ccccc2)[C@@H](C)CN([C@@H](C)CO)C(=O)c2cc(NS(=O)(=O)c3ccccc3)ccc2O1	none (no result: E-sel inducer)
Cc1noc(C)c1S(=O)(=O)Nc1ccc2c(c1)C(=O)N([C@@H](C)CO)C[C@H](C)[C@@H](CN(C)C(=O)Nc1ccc(C(F)(F)F)cc1)OCCCC[C@H](C)O2	Env fusion inh 57[16.7 µM]
Cc1cc2nc(CN(C)Cc3c(C(=O)N(C)C)nc4ccc(Cl)cn34)[nH]c2cc1C	FGF22 binding 43.2
O=C(C[C@H]1C=C[C@@H](NC(=O)CC2CC2)[C@H](CO)O1)NCC(F)(F)F	none (no result: Env fusion inh)
Cc1ccc(S(=O)(=O)NCC[C@@H]2CC[C@@H](NC(=O)C3CCOCC3)[C@H](CO)O2)cc1	S100A4 inh HTS 98.6
O=C(CSC1=Nc2ccccc2C2=NC(Cc3c[nH]c4ccccc34)C(=O)N12)NC1CCCCC1 (configuration not stated)	Env fusion inh 113.8 (no result: S100A4 inh HTS, F508del corr, E-sel inducer, FGF22 binding)
O=Nc1c(-c2c(O)[nH]c3cc(Br)ccc23)[nH]c2ccccc12	E-sel inducer 66 (no result: Env fusion inh)
COc1ccc(NC(=O)Nc2ccc3c(c2)C(=O)N([C@H](C)CO)C[C@@H](C)[C@H](CN(C)S(=O)(=O)c2ccccc2)OCCCC[C@@H](C)O3)cc1	none (no result: E-sel inducer)
COc1ccc(C=NNC(=S)Nc2ccc(F)cc2)cc1OC	FGF22 binding 65 (no result: Env fusion inh)
CC1CN(CCOCCSc2ccccc2)CC(C)O1 (configuration not stated)	FGF22 binding 43 (no result: E-sel inducer)
O=S(=O)(Nc1cccc2c1ccc1cccn12)c1cccs1	none (no result: S100A4 inh HTS, F508del corr, E-sel inducer, FGF22 binding)
O=C(NC[C@@H]1CC[C@@H]2[C@@H](CN2C(=O)NC2CCCC2)O1)c1ccc2c(c1)OCO2	none (no result: Env fusion inh, E-sel inducer, FGF22 binding)
O=C(NCc1ccco1)c1ccc(Cn2c(=O)c3sccc3n(Cc3cccc(F)c3)c2=O)cc1	Env fusion inh 90 (no result: E-sel inducer)
COc1cc(/C=C/C(=O)OCC(=O)Nc2ccc(Cl)cn2)ccc1O	E-sel inducer 47
COc1ccc(S(=O)(=O)Nc2ccc3c(c2)C(=O)N([C@H](C)CO)C[C@@H](C)[C@H](CN(C)C(=O)Nc2ccc(C(F)(F)F)cc2)OCCCC[C@@H](C)O3)cc1	FGF22 binding 1.2
CCCNC(=O)N1CC2(CN(C(=O)C3CCC3)C2)c2c([nH]c3cc(OC)ccc23)[C@@H]1CO	none (no result: S100A4 inh HTS, Env fusion inh, FGF22 binding)
CCn1c(Oc2ccccc2)nc2c1c(=O)n(C)c(=O)n2C	none
CC=Cc1ccc2n(c1=O)C[C@H]1[C@H](CO)[C@@H](C(=O)N[C@H](C)c3ccccc3)[C@@H]2N1Cc1ccccc1 (mixture of isomers)	none (no result: Env fusion inh, FGF22 binding)
C[C@@H]1CN([C@H](C)CO)S(=O)(=O)c2ccc(C3=CCCC3)cc2O[C@H]1CN(C)C(=O)c1cnccn1	none (no result: S100A4 inh HTS, FGF22 binding)
CO[C@H]1CN(C)C(=O)c2cc(NS(=O)(=O)CC(F)(F)F)ccc2OC[C@@H](C)N(CCC(F)(F)F)C[C@H]1C	none
COCC(=O)N1C[C@H](C)[C@H](OC)CN(C)C(=O)c2cc(NC(=O)C3CCC3)ccc2OC[C@@H]1C	none
CN1C[C@@H]2C[C@@H](c3cccn3-c3nccs3)N3CCC[C@@]23C1=O	FGF22 binding 43 (no result: E-sel inducer)
CC(=O)c1ccc(Nc2cc(C)nc3c(C)cc(C)cc23)cc1	F508del corr 16.6 (no result: E-sel inducer)
CCN(CCNC(=O)C1CCN(Cc2nc(-c3cccc(Cl)c3)oc2C)CC1)c1ccccc1	Env fusion inh 55.3 (no result: S100A4 inh HTS, F508del corr, E-sel inducer, FGF22 binding)
C[C@@H]1CN([C@H](C)CO)C(=O)c2cccc(NC(=O)Nc3ccc(C(F)(F)F)cc3)c2O[C@H]1CN(C)Cc1ccc(Cl)c(Cl)c1	none (no result: E-sel inducer)
